Measurements from ChEMBL document CHEMBL2163260, “Synthesis and biological evaluation of antifungal derivatives of enfumafungin as orally bioavailable inhibitors of β-1,3-glucan synthase” (Bioorg Med Chem Lett, 2012).
Converted amounts (≈) assume the structure as drawn.

Columns and labels:
Candida albicans [1] = experiment: Antifungal activity against Candida albicans MY1055 infected in DBA/2 mouse assessed as reduction in kidney fungal burden measured per gram of tissue at 6.25 mg/kg, po bid for 2 days post infection measured after 4 days relative to sham-treated control; assay type: functional
Method in brief: (§1)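 DBA/2 mice were given 3.0 × 10^4 CFU of C. albicans MY1055 iv into the lateral tail vein in 0.2 mL. Dosing ip or po, bid for 2 days, began 15–30 min after challenge, with a sham-treated control for each route and diluent. At day 4, paired kidneys (4–5 mice/group) were homogenized in saline, serially diluted and plated on SD agar (35 °C, 30–48 h). Mean CFU/g was compared with sham.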

Candida albicans [2] = experiment: Antifungal activity against Candida albicans MY1055 infected in DBA/2 mouse assessed as reduction in kidney fungal burden measured per gram of tissue at 12.5 mg/kg, po bid for 2 days post infection measured after 4 days relative to sham-treated control; assay type: functional; method in brief: as §1
Candida albicans [3] = experiment: Antifungal activity against Candida albicans MY1055 infected in DBA/2 mouse assessed as reduction in kidney fungal burden measured per gram of tissue at 25 mg/kg, po bid for 2 days post infection measured after 4 days relative to sham-treated control; assay type: functional; method in brief: as §1
Candida albicans [4] = experiment: Antifungal activity against Candida albicans MY1055 infected in DBA/2 mouse assessed as reduction in kidney fungal burden measured per gram of tissue at 12.5 mg/kg, ip bid for 2 days post infection measured after 4 days relative to sham-treated control; assay type: functional; conditions: route intraperitoneal; method in brief: as §1
Candida albicans [5] = experiment: Antifungal activity against Candida albicans; assay type: functional
[6] = Inhibition of Candida albicans beta-1,3-glucan synthase assessed as [3H]UDPG incorporation after 60 mins by scintillation counting
Method in brief: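 C. albicans glucan synthase was incubated for 60 min at 22 °C in 50 mM HEPES pH 7.5 with 0.5 mM 3H-UDPG (6000–8000 dpm/nmol), 10% glycerol, 1.5 mg/mL BSA, 25 mM KF, 1 mM EDTA and GTP-γ-S. Enzyme was set to give 3–6 nmol incorporation. Compounds were added as threefold DMSO dilutions. The reaction was stopped with 20% TCA and chilled, and glucan was collected on GF/C filters, water-washed and scintillation counted.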

Mus musculus = experiment: Dose normalised AUC in po dosed mouse; assay type: ADME, organism-based; conditions: in vivo
[7] = Oral bioavailability in mouse; assay type: ADME, organism-based; conditions: in vivo
[8] = Clearance in po dosed mouse; assay type: ADME, organism-based; conditions: in vivo
Candida albicans [9] = experiment: Antifungal activity against Candida albicans MY1055 after 24 hrs by NCCLS microdilution method; assay type: functional; conditions: MY1055, 24 h
[10] = Inhibition of Candida albicans MY1055 beta-1,3-glucan synthase assessed as [3H]UDPG incorporation after 60 mins

SMILES | MIC (Candida albicans [5]) | IC50 [6] | AUC/dose (Mus musculus) | bioavailability [7] | clearance [8] | MIC (Candida albicans [9]) | IC50 [10] | deltalog10CFU (Candida albicans [1]) | deltalog10CFU (Candida albicans [2]) | deltalog10CFU (Candida albicans [3]) | deltalog10CFU (Candida albicans [4])
CC(C)[C@@H](C)[C@@]1(C)CC[C@]2(C)[C@H]3CC[C@@H]4[C@@]5(COC[C@@]4(C)[C@@H](OC[C@@]4(C)CCCN4C)[C@H](n4ncnc4-c4ccncc4)C5)C3=CC[C@@]2(C)[C@@H]1C(=O)O | 0.125 µg/mL (≈ 0.172 µM) | 0.0064 µg/mL (≈ 0.00879 µM) | – | – | – | – | – | -0.9 | -1.4 | -2 | -1.8
CC(C)[C@@H](C)[C@@]1(C)CC[C@]2(C)[C@H]3CC[C@@H]4[C@@]5(COC[C@@]4(C)[C@@H](OC[C@@]4(C)CCCN4)[C@H](n4ncnc4-c4ccncc4)C5)C3=CC[C@@]2(C)[C@@H]1C(=O)O | 0.125 µg/mL (≈ 0.175 µM) | 0.004 µg/mL (≈ 0.0056 µM) | 0.06 µM·kg·h/mg | 4.7% | 19.2 mL/min/kg | – | – | – | – | -2.16 | -2.83
CC(C)[C@@H](C)[C@@]1(C)CC[C@]2(C)[C@H]3CC[C@@H]4[C@@]5(COC[C@@]4(C)[C@@H](OC[C@H]4CCCN4C)[C@H](n4ncnc4-c4ccncc4)C5)C3=CC[C@@]2(C)[C@@H]1C(=O)O | 0.5 µg/mL (≈ 0.7 µM) | 0.019 µg/mL (≈ 0.0266 µM) | 0.06 µM·kg·h/mg | 23% | 13.1 mL/min/kg | – | – | -1.22 | -0.9 | -1.14 | -1.84
CC(C)[C@@H](C)[C@@]1(C)CC[C@]2(C)[C@H]3CC[C@@H]4[C@@]5(COC[C@@]4(C)[C@@H](OC[C@@H]4CCCN4C)[C@H](n4ncnc4-c4ccncc4)C5)C3=CC[C@@]2(C)[C@@H]1C(=O)O | 1 µg/mL (≈ 1.4 µM) | 0.061 µg/mL (≈ 0.0854 µM) | – | – | – | – | – | – | – | – | –
CC(=O)O[C@@H]1C[C@]23C4=CC[C@@]5(C)[C@H](C(=O)O)[C@@](C)([C@H](C)C(C)C)CC[C@]5(C)[C@H]4CC[C@H]2[C@@](C)(COC3O)[C@H]1O[C@@H]1O[C@H](CO)[C@@H](O)[C@H](O)[C@H]1O (stereo not given in full) [ENFUMAFUNGIN] | – | – | – | – | – | 0.2 µg/mL (≈ 0.282 µM) | 0.05 µg/mL (≈ 0.0705 µM) | – | – | – | –

More lines, in order of falling MIC (Candida albicans [5]), values ahead:

MIC (Candida albicans [5]) | IC50 [6] | AUC/dose (Mus musculus) | bioavailability [7] | clearance [8] | MIC (Candida albicans [9]) | IC50 [10] | SMILES | deltalog10CFU (Candida albicans [1]) | deltalog10CFU (Candida albicans [2]) | deltalog10CFU (Candida albicans [3]) | deltalog10CFU (Candida albicans [4])
1 µg/mL (≈ 1.43 µM) | 0.018 µg/mL (≈ 0.0257 µM) | – | – | – | – | – | CC(C)[C@@H](C)[C@@]1(C)CC[C@]2(C)[C@H]3CC[C@@H]4[C@@]5(COC[C@@]4(C)[C@@H](OC[C@@H]4CCCN4)[C@H](n4ncnc4-c4ccncc4)C5)C3=CC[C@@]2(C)[C@@H]1C(=O)O | -0.4 | -0.26 | -1.32 | -2.18
0.5 µg/mL (≈ 0.714 µM) | 0.022 µg/mL (≈ 0.0314 µM) | 0.03 µM·kg·h/mg | 1.7% | 16.3 mL/min/kg | – | – | CC(C)[C@@H](C)[C@@]1(C)CC[C@]2(C)[C@H]3CC[C@@H]4[C@@]5(COC[C@@]4(C)[C@@H](OC[C@H]4CCCN4)[C@H](n4ncnc4-c4ccncc4)C5)C3=CC[C@@]2(C)[C@@H]1C(=O)O | -0.27 | -1.81 | -2.09 | -1.69
0.03 µg/mL (≈ 0.0403 µM) | 0.002 µg/mL (≈ 0.00269 µM) | 0.62 µM·kg·h/mg | 42% | 16 mL/min/kg | – | – | CN[C@@](C)(CO[C@H]1[C@H](n2ncnc2-c2ccncc2)C[C@@]23COC[C@]1(C)[C@@H]2CC[C@H]1C3=CC[C@@]2(C)[C@H](C(=O)O)[C@@](C)([C@H](C)C(C)C)CC[C@]12C)C(C)(C)C | -2.72 | -3.88 | -4.25 | -4.37
